Measurements from ChEMBL document CHEMBL4373706, “Discovery of Inhibitors of Aurora/PLK Targets as Anticancer Agents” (J Med Chem, 2019).
≈ marks a conversion by molar mass, not a printed value. Calls of active or inactive are those of the source. The calls are words filed in the database; no cut-off is given here.

Columns and labels:
[1] = Half life in Sprague-Dawley rat at 10 mg/kg, iv administered […] by LC-MS/MS analysis; assay type: ADME, organism-based; settings: in vivo
[2] = Oral bioavailability in Sprague-Dawley rat at 50 mg/kg administered via gastric gavage by LC-MS/MS analysis; assay type: ADME, organism-based; settings: in vivo
[3] = AUC (0 to infinity) in Sprague-Dawley rat at 50 mg/kg, po administered via gastric gavage by LC-MS/MS analysis; assay type: ADME, organism-based; set-up: dose 50 mg/kg, time infinity, route oral; settings: in vivo
[4] = Solubility of the compound in water; assay type: physicochemical
Method in brief: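 Solubility of the compound measured at 25±0.2°C, separately in water and in DMSO; reported in µg/mL.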

[5] = tested on: HCT-116; assay: Inhibition of colony formation in human HCT116 cells at 10 uM incubated for 48 hrs followed by supplemented with fresh medium every 3 days for 2 weeks by crystal violet staining-based assay; assay type: functional, cell-based
[6] = target: Cyclin-dependent kinase 6 (Homo sapiens, UniProt Q00534); assay: Binding affinity to wild-type human full-length CDK6 (M1 to A326 residues) expressed in mammalian expression system measured after 1 hr by kinomescan method; settings: pooled result: one value given for 15 cell lines, strains, targets or settings
Sequence of Cyclin-dependent kinase 6 (Q00534 whole entry, the tested form may be a part, canonical isoform): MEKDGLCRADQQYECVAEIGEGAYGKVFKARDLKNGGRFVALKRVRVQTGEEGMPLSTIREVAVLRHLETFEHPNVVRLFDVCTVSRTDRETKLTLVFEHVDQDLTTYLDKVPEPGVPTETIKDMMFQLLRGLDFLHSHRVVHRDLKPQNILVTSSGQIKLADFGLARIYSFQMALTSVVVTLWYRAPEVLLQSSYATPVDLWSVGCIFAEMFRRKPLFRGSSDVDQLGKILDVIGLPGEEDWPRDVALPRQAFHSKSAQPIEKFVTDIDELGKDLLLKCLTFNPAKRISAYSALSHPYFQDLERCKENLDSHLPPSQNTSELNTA

[7] = target: T1, Phosphatidylinositol 4,5-bisphosphate 3-kinase catalytic subunit delta isoform (Homo sapiens, UniProt O00329); assay: Binding affinity to wild-type human partial length PIK3CD (R108 to Q1044 residues) expressed in mammalian expression system measured after 1 hr by kinomescan method; settings: pooled result: one value given for 15 cell lines, strains, targets or settings
T1 sequence (O00329 whole entry): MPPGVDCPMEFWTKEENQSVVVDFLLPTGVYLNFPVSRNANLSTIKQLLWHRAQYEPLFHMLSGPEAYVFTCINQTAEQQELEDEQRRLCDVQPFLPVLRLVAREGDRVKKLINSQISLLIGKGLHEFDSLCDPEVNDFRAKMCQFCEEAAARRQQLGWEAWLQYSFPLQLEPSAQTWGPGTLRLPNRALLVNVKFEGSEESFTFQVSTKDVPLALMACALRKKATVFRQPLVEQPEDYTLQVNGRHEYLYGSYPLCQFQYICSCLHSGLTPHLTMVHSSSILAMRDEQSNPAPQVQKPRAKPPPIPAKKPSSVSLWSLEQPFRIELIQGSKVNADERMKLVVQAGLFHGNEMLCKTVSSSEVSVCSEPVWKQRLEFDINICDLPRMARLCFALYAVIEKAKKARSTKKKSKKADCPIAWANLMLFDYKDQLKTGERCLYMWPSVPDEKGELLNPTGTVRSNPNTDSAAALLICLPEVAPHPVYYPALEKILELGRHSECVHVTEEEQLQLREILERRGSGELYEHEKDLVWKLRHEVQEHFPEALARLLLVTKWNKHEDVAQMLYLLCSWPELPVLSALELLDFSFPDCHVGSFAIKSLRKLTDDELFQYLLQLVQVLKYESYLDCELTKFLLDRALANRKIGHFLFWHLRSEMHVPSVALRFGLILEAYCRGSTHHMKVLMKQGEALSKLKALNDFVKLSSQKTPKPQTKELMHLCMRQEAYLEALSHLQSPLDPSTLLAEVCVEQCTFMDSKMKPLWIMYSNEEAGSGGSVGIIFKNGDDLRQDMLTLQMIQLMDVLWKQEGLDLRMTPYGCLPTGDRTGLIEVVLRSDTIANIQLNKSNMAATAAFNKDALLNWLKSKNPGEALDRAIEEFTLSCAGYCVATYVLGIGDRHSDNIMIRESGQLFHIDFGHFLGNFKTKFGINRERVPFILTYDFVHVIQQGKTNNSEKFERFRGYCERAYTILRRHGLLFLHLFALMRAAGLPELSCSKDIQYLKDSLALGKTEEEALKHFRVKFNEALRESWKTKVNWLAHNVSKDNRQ

[8] = target: T2, Mitogen-activated protein kinase 15 (Homo sapiens, UniProt Q8TD08); assay: Binding affinity to wild-type human partial length ERK8 (M1 to P437 residues) expressed in bacterial expression system measured after 1 hr by kinomescan method; settings: pooled result: one value given for 7 cell lines, strains, targets or settings
T2 sequence (Q8TD08 whole entry): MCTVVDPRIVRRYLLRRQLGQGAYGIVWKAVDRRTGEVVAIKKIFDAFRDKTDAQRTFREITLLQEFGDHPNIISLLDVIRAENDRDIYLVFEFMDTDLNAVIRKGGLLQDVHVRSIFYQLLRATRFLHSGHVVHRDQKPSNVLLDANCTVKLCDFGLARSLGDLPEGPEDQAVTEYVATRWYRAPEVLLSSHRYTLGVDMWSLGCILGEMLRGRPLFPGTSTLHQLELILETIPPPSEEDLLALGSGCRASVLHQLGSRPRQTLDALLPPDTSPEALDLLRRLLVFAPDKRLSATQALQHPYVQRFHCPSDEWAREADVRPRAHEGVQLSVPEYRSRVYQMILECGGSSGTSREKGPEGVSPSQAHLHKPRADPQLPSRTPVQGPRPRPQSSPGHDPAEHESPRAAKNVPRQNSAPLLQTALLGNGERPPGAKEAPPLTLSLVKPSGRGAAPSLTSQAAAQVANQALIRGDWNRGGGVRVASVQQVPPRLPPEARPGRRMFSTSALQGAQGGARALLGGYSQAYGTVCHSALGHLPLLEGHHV

[9] = target: Aurora kinase B (Homo sapiens, UniProt Q96GD4); assay: Binding affinity to wild-type human partial length AURKB (D25 to A303 residues) expressed in mammalian expression system measured after 1 hr by Kinomescan method
Sequence of Aurora kinase B (Q96GD4 whole entry, the tested form may be a part): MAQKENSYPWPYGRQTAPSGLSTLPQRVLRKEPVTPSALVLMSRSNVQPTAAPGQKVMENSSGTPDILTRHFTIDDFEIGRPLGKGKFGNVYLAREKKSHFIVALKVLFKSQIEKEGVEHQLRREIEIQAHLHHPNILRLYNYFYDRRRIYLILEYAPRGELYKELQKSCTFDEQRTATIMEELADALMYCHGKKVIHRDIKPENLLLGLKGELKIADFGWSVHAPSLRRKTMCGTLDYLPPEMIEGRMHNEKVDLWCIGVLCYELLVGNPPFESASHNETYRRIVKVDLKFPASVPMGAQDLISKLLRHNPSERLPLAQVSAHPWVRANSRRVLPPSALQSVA
Method in brief: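 KINOMEscan competition binding assay. A 321-kinase panel was first screened at 10 μM compound, and binding affinities were then determined for Aurora and PLK family members.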

[10] = tested on: HCT-116; assay: Cell cycle arrest in human HCT116 cells assessed as accumulation at G2/M phase at 10 uM measured after 24 to 48 hrs by propidium iodide staining-based flow cytometry (reference value: 3.37%); assay type: functional
[11] = tested on: HCT-116; assay: Cell cycle arrest in human HCT116 cells assessed as accumulation at G2/M phase at 1 uM measured after 24 to 48 hrs by propidium iodide staining-based flow cytometry (reference value: 3.37%); assay type: functional
[12] = tested on: HCT-116; assay: Induction of apoptosis in human HCT116 cells assessed as apoptotic cell population at 1 uM measured after 48 hrs by Annexin V-FITC/propidium iodide staining-based flow cytometry (reference value: 5.9%); assay type: functional
[13] = tested on: MCF7; assay: Antiproliferative activity against human MCF7 cells measured after 48 hrs by MTT assay; assay type: functional, cell-based; settings: MCF7, 48 h
Method in brief: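 Cells were exposed to a range of compound concentrations for 48 h. MTT reagent was then added and absorbance read at 490 nm. Viability was normalized to vehicle control set as 100%, from n = 3 independent experiments, and IC50 was taken from the dose–response curves.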

[14] = tested on: HCT-116; assay: Antitumor activity against human HCT116 cells xenografted in BALB/c mouse assessed as mean survival days at 1 mg/kg, iv administered every 3 days for 60 days (reference value: 25 day); assay type: functional
[15] = tested on: HCT-116; assay: Antitumor activity against human HCT116 cells xenografted in BALB/c mouse assessed as mean survival days at 5 mg/kg, iv administered every 3 days for 60 days (reference value: 25 day); assay type: functional

SMILES: O=C(Nc1ccc2cc(C(=O)Nc3nccs3)ccc2c1)c1ccc(Cl)c(Cl)c1
- half-life [1]: 16.2 h
- F [2]: 65%
- AUC [3]: 819.495 µg·h/mL
- solubility [4]: 9.6 µg/mL (≈ 21.7 µM)
- inhibition [5]: Active
- Kd [6]: 8.02 µM
- Kd [7]: 7.11 µM
- Kd [8]: 5.32 µM
- Kd [9]: 0.078 µM
- Activity [10]: 29.66%
- Activity [11]: 7.51%
- Activity [12]: 41.1%
- IC50 [13]: 2.3 µM
- MSD [14]: 37.5 days
- MSD [15]: 45 days
